The test system of the experiment is PBMC from prostate cancer patients. Kind of experiment: Ex vivo IFN-γ ELISPOT assay for immunogenicity. It is filed as cell-based, human. As to conditions: positive control 10 µg/ml, 40 h. Summed up:
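Ficoll-isolated patient PBMC, 3×10^5/well in triplicate, on anti-IFN-γ-coated plates (5 μg/ml; blocked with RPMI 1640 + 5% pooled human serum, 1 h, 37°C). Phytohemagglutinin 10 µg/ml; no-peptide medium control; IL-2 20 units/ml in all wells; 40 h, 37°C. Detection: biotin anti-IFN-γ 1 µg/ml final (2 h), avidin-biotin-HRP (1 h), […]. Spots counted automatically; mean SFU/well computed; positive if ≥2× no-peptide wells.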

Take phytohemagglutinin: the Positivity index amounted to 57.3 (Patient 2); 197.0 (Patient 5); 154.5 (Patient 6); 131.4 (Patient 7); 186.0 (Patient 9); 253.3 (Patient 10).

The values are drawn from publication PMC6144584 (SAGE Open Medicine, 2018).
